# Results gathered from unrelated publications.
# Lines come from different studies, so protocols differ.
# Cell line: MDA-MB-435
# Effect on: cell growth or viability
SMILES,technique,tested at,time,endpoint,value
O=C1CCC2(Oc3cccc4cccc(c34)O2)c2c(O)ccc(O)c21,resazurin,,72 h,IC50,> 25000 nM
CCOC(=O)c1[nH]c(Br)c(-c2ccc(OC)cc2)c1Br,SRB,,,IC50,843 nM
COc1ccc(C(=O)/C=C/c2ccc3ccccc3c2)cc1S(N)(=O)=O,SRB,10 µM,,inhibition,98%
COc1cc(Nc2nccc(-c3cnn4nc(OC)ccc34)n2)cc(C(F)(F)F)c1,ATP luminescence,,,IC50,130 nM
COc1ccc(C(=O)/C=C/c2cccnc2)cc1S(N)(=O)=O,SRB,10 µM,,inhibition,26%
CCOC(=O)c1[nH]c(Br)c(-c2ccc(Cl)cc2)c1Br,SRB,,,IC50,919 nM
COc1ccc(C(=O)/C=C/c2ccc(Cl)c(Cl)c2)cc1S(N)(=O)=O,SRB,,48 h,GI50,2400 nM
O=C1NC(=NCc2cccs2)S/C1=C\c1ccc2ncccc2c1,,,,IC50,6600 nM
COc1ccc(-c2ccc(-c3ccc(C(=N)N)nc3)s2)cc1Cl,SRB,,,GI50,1730 nM
COc1ccc(N(C)c2nc(C)nc3c2C[C@@H](C)C3)cc1 (racemic),SRB,,,IC50,17 nM
CCOC(=O)c1[nH]c(Br)c(-c2ccc(Br)cc2)c1Br,SRB,,,IC50,312 nM
COc1ccc(C(=O)/C=C/c2cccc(Cl)c2)cc1S(N)(=O)=O,SRB,10 µM,,inhibition,86%
CCOC(=O)c1[nH]c(Br)c(-c2ccc(OC)c(F)c2)c1Br,SRB,,,IC50,539 nM
COc1ccc(-c2ccc(-c3ccc(C(=N)N)nc3)s2)cc1,SRB,,,GI50,1730 nM
